Assay results reported in article PMC4773674 (Journal of Diabetes Investigation, 2015).

Assays:
[1] = Safety: adverse events, hypoglycemic episodes, injection-site reactions; type: in vivo, Japanese patients with type 1 diabetes
Summary of the method: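 Randomized, double-blind, two-period crossover trial with once-daily […] dosing at 20.00 h for 6 days; periods separated by 7–21-day washout; insulin aspart boluses allowed. Safety end-points: AEs, injection-site reactions, ECG, vital signs, labs. Confirmed hypoglycemia: severe (ADA definition), plasma glucose <3.1 mmol/L, or full blood glucose <2.8 mmol/L.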

[2] = cited from earlier work
[3] = Serum IDeg pharmacokinetics; type: in vivo, Japanese patients with type 1 diabetes
Summary of the method: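 Serum drug levels were measured by specific sandwich ELISA. Troughs were drawn before each of 6 once-daily doses given at 20.00 h. After the last dose, samples were taken every 1–2 h to 24 h, then at 30, 36, 48, 72, 96 and 120 h. Post-hoc steady-state time was the time from first dose until troughs exceeded 90% of final plateau.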

insulin degludec [IDeg]
Tolerability ([1]; 6 days of once-daily 0.4 U/kg, 22 Japanese type 1 diabetes patients): well tolerated | Injection-site reactions ([1]; after treatment with IDeg): no injection‐site reactions were recorded | Serious AEs ([1]; after treatment with IDeg): No serious AEs occurred | Treatment-emergent AEs (other than hypoglycemia), number ([1]; after treatment with IDeg, all AEs mild): three | Patients with confirmed treatment-emergent hypoglycemic episodes, number ([1]; fixed dose 0.4 U/kg): 13 patients | Confirmed treatment-emergent hypoglycemic episodes, number ([1]; fixed dose 0.4 U/kg, confirmed = severe, or plasma glucose <3.1 mmol/L): 93 | AUCτ,SS, 24-h exposure ([2]; Caucasian patients, 0.4 U/kg): 82,612 pmol h/L | Time to steady state ([2]; previously shown): 2 to 3 days | Time to steady state (trough concentrations exceeding 90% of final plateau) ([3]; once-daily dosing, all Japanese patients, confirmed by post-hoc analyses): 2 to 3 days | Time for which serum IDeg was detectable after the last dose ([3]; steady state, 120 h = end of observation period, Japanese patients): at least 120 h
